Measurements taken from ChEMBL document CHEMBL1133666, “Esterase-sensitive nitric oxide donors of the diazeniumdiolate family: in vitro antileukemic activity” (J Med Chem, 2000).

How the values were obtained:
[1] = tested on: HL-60; assay: Inhibitory activity towards HL-60 cells at 72 hours; format: functional, cell-based; details: Homo sapiens, HL-60, 72 h
How it was run: (§1)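 Leukemia cells seeded at 150 000 cells/mL in RPMI-1640 with 10% FBS, 37 °C, 5% CO₂, 1 mL per well. NO donors added at culture initiation. Cells harvested at 72 h and washed twice in PBS. Viable cells counted by Trypan blue exclusion. IC50 calculated from the concentration–growth curve. Means ± SEM of at least three separate experiments.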

[2] = tested on: HL-60; assay: Within 24 hr at initial concentrations of 50 uM, apoptosis induction was evaluated in HL-60 cells; format: functional
How it was run: (§2)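 Cells grown at 150 000 cells/mL in RPMI-1640 with 10% FBS, 37 °C, 5% CO₂, with compound added at culture start and read at 24 h. Cells washed in PBS and lysed in 0.2% NP40/5% BSA in PBS with propidium iodide and RNase A. Flow cytometry scored the low-DNA-content (apoptotic) fraction as percent of cells. Means ± SEM of ≥3 experiments.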

[3] = tested on: U-937; assay: Inhibitory activity towards U937 cells at 72 hours; format: functional, cell-based; details: Homo sapiens, U-937, 72 h; how it was run: as §1
[4] = tested on: U-937; assay: Within 24 hr at initial concentrations of 50 uM, apoptosis induction was evaluated in U937 cells; format: functional; how it was run: as §2
[5] = tested on: HL-60; assay: Inhibitory activity towards HL-60 cells at concentration of 100 uM; format: functional; details: Homo sapiens; how it was run: as §1
[6] = tested on: U-937; assay: Inhibitory activity towards U937 cells at concentration of 100 uM; format: functional; details: Homo sapiens; how it was run: as §1

| Compound | IC50 [1] [µM] | IC50 [3] [µM] | Apoptosis induction [2] [%] | Apoptosis induction [4] [%] | inhibition at 100 µM [5] [%] | inhibition at 100 µM [6] [%] |
| --- | --- | --- | --- | --- | --- | --- |
| CCN(CC)/[N+]([O-])=N/OCOC(C)=O | 8.3 | 53 | 50 | 35 | – | – |
| CCN(CC)/[N+]([O-])=N/OCCSC(C)=O | – | – | – | – | 90 | 48 |

More lines, main results first:

| IC50 [1] [µM] | IC50 [3] [µM] | Compound | Apoptosis induction [2] [%] | Apoptosis induction [4] [%] | inhibition at 100 µM [5] [%] | inhibition at 100 µM [6] [%] |
| --- | --- | --- | --- | --- | --- | --- |
| 6.4 | 53 | CC(=O)OCO/N=[N+](\[O-])N1CCCC1 | 57 | 40 | – | – |
| > 600 | – | CCN(CC)/[N+]([O-])=N/O | – | – | – | – |
| > 600 | – | [O-]/[N+](=N\O)N1CCCC1 | – | – | – | – |
